Data from ChEMBL document CHEMBL4257520, “Design, synthesis and bioactivity investigation of tetrandrine derivatives as potential anti-cancer agents” (Medchemcomm, 2018).
Active and inactive are the calls of the source. No cut-off for these calls is given here.

Key:
HEL = experiment: Antiproliferative activity against HEL cells after 48 hrs by MTT assay; format: functional, cell-based; details: Homo sapiens
How it was run: (§1)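 MTT assay on human cancer lines held at 37 °C, 95% humidity, 5% CO2. Cells were exposed to compounds at 20.0–0.5 μM for 48 h, then washed twice with PBS. MTT (5 mg mL–1 in PBS) was added for 4 h at 37 °C, the formazan was dissolved in DMSO, and A490 was read. IC50 comes from replicate wells over three independent experiments.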

K562 = experiment: Antiproliferative activity against human K562 cells after 48 hrs by MTT assay; format: functional, cell-based; details: K562, 48 h; how it was run: as §1
PC-3 = experiment: Antiproliferative activity against human PC3 cells after 48 hrs by MTT assay; format: functional, cell-based; details: PC-3, 48 h; how it was run: as §1
[1] = Antiproliferative activity against human WM9 cells after 48 hrs by MTT assay; format: functional, cell-based; details: WM9, 48 h; how it was run: as §1
MDA-MB-231 [2] = experiment: Antiproliferative activity against human MDA-MB-231 cells after 48 hrs by MTT assay; format: functional, cell-based; details: MDA-MB-231, 48 h; how it was run: as §1
L02 = experiment: Cytotoxicity against human HL7702 cells after 48 hrs by MTT assay; format: cell-based; details: L02, 48 h
How it was run: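 Normal human liver HL7702 cells were assessed by MTT assay, with formazan absorbance as the read-out, to give an IC50 for cytotoxicity.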

MDA-MB-231 [3] = experiment: Induction of apoptosis in human MDA-MB-231 cells assessed as live cells at 2.5 uM after 24 hrs by Annexin V-FITC/propidium iodide staining based flow cytometry (reference value: 95.7%); format: functional
MDA-MB-231 [4] = experiment: Induction of apoptosis in human MDA-MB-231 cells assessed as early apoptotic cells at 2.5 uM after 24 hrs by Annexin V-FITC/propidium iodide staining based flow cytometry (reference value: 2.1%); format: functional
MDA-MB-231 [5] = experiment: Induction of apoptosis in human MDA-MB-231 cells assessed as late apoptotic cells at 2.5 uM after 24 hrs by Annexin V-FITC/propidium iodide staining based flow cytometry (reference value: 1.9%); format: functional
MDA-MB-231 [6] = experiment: Induction of apoptosis in human MDA-MB-231 cells assessed as necrotic cells at 2.5 uM after 24 hrs by Annexin V-FITC/propidium iodide staining based flow cytometry (reference value: 0.3%); format: functional
MDA-MB-231 [7] = experiment: Induction of apoptosis in human MDA-MB-231 cells assessed as live cells at 1.25 uM after 24 hrs by Annexin V-FITC/propidium iodide staining based flow cytometry (reference value: 95.7%); format: functional
MDA-MB-231 [8] = experiment: Induction of apoptosis in human MDA-MB-231 cells assessed as early apoptotic cells at 1.25 uM after 24 hrs by Annexin V-FITC/propidium iodide staining based flow cytometry (reference value: 2.1%); format: functional
MDA-MB-231 [9] = experiment: Induction of apoptosis in human MDA-MB-231 cells assessed as late apoptotic cells at 1.25 uM after 24 hrs by Annexin V-FITC/propidium iodide staining based flow cytometry (reference value: 1.9%); format: functional
MDA-MB-231 [10] = experiment: Induction of apoptosis in human MDA-MB-231 cells assessed as necrotic cells at 1.25 uM after 24 hrs by Annexin V-FITC/propidium iodide staining based flow cytometry (reference value: 0.3%); format: functional
MDA-MB-231 [11] = experiment: Induction of apoptosis in human MDA-MB-231 cells after 24 hrs by Annexin V-FITC/propidium iodide staining based flow cytometry; format: functional, cell-based
MDA-MB-231 [12] = experiment: Induction of apoptosis in human MDA-MB-231 cells assessed as increase in Bax expression at 2.5 uM after 24 hrs by Western blot analysis; format: functional, cell-based
How it was run: (§2)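 MDA-MB-231 cells were treated at 2.5 μM for 24 h and lysed in RIPA buffer. Protein was resolved on 10% SDS-PAGE, transferred to PVDF, and blocked in 5% BSA for 2 h at RT. Primary antibodies were applied overnight at 4 °C and HRP-conjugated secondary antibodies for 2 h at RT. Bands were detected by ECL, with β-actin as the loading reference.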

MDA-MB-231 [13] = experiment: Induction of apoptosis in human MDA-MB-231 cells assessed as increase in cleaved PARP expression at 2.5 uM after 24 hrs by Western blot analysis; format: functional, cell-based; how it was run: as §2
MDA-MB-231 [14] = experiment: Induction of apoptosis in human MDA-MB-231 cells assessed as decrease in Bcl-xl expression at 2.5 uM after 24 hrs by Western blot analysis; format: functional, cell-based; how it was run: as §2
MDA-MB-231 [15] = experiment: Induction of apoptosis in human MDA-MB-231 cells assessed as decrease in Bcl2 expression at 2.5 uM after 24 hrs by Western blot analysis; format: functional, cell-based; how it was run: as §2

Compound COc1cc(NS(=O)(=O)c2ccc3ccccc3c2)c2cc1Oc1ccc(cc1)C[C@H]1c3cc(c(OC)cc3CCN1C)Oc1c(OC)c(OC)cc3c1[C@H](C2)N(C)CC3 has an IC50 (HEL) of 2.33 µM, an IC50 (K562) of 1.68 µM and an IC50 (PC-3) of 3.96 µM. For the same compound, the IC50 [1] was 4.74 µM, the IC50 (MDA-MB-231 [2]) was 1.18 µM and the IC50 (L02) was 14.4 µM. For the same compound, the Activity (MDA-MB-231 [3]) was 42.6%, the Activity (MDA-MB-231 [4]) was 28.6% and the Activity (MDA-MB-231 [5]) was 27.2%. The Activity (MDA-MB-231 [6]) was 1.5%, the Activity (MDA-MB-231 [7]) was 85.9% and the Activity (MDA-MB-231 [8]) was 3.8%. The Activity (MDA-MB-231 [9]) was 9.6%, the Activity (MDA-MB-231 [10]) was 0.7% and the Activity (MDA-MB-231 [11]) was “Dose-dependent effect”. The Activity (MDA-MB-231 [12]) was “Active”, the Activity (MDA-MB-231 [13]) was “Active” and the Activity (MDA-MB-231 [14]) was “Active”. The Activity (MDA-MB-231 [15]) was “Active”.
